# Experimental data: ChEMBL document CHEMBL1139262, “Design, synthesis, and evaluation of 5-sulfamoyl benzimidazole derivatives as novel angiotensin II receptor antagonists” (Bioorg Med Chem, 2008)
# Legend:
# [1] = target: T1, Type-1 angiotensin II receptor A (Rattus norvegicus) (UniProt P25095); test: (§1) Antagonist activity at AT1 receptor in rat aortic rings; format: functional
# T1 sequence (whole entry): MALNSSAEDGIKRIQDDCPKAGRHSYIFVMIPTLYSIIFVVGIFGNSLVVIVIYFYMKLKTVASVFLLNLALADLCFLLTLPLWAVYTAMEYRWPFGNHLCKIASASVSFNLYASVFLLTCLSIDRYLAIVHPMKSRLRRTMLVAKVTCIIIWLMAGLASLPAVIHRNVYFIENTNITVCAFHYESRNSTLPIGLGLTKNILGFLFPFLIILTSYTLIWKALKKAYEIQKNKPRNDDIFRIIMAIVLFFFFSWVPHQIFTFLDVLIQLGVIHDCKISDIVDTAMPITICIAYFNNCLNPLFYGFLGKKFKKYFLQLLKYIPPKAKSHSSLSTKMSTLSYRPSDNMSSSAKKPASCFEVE
# Procedure, shortened: (§2)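 Isolated rat aortic ring in 10 ml bath of Krebs–Henseleit at 37 °C, pH 7.4, oxygenated, under 1 g tension. Ang II cumulative curve in 0.5-log steps (1 × 10−10 to 1 × 10−5), repeated after 15 min antagonist exposure at 1, 3 or 10 nmol. Response taken as % of maximal Ang II tension.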
# [2] = target: T2, Type-1 angiotensin II receptor A (Rattus norvegicus, UniProt P25095); test: as §1; format: functional; details: read-out: pA2 (converted); procedure, shortened: as §2
# T2 sequence (P25095 whole entry): T1 sequence (whole entry)
# Rattus norvegicus [3] = test: Antihypertensive effect in desoxycortisone acetate-induced hypertensive rat assessed as maximum decrease in mean arterial blood pressure at 3 mg/kg, ip after 6 hrs; format: functional, Artery; details: route intraperitoneal
# Procedure, shortened: (§3)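 Hypertension induced by uninephrectomy plus DOCA 40 mg kg−1 sc twice weekly for up to six weeks, with 1.0% NaCl and 0.2% KCl in drinking water; sham rats got tap water. Compound given ip, and mean arterial blood pressure measured 6 h after dosing. Activity expressed as fall in MABP.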
# Rattus norvegicus [4] = test: Antihypertensive effect in desoxycortisone acetate-induced hypertensive rat assessed as maximum decrease in mean arterial blood pressure at 5 mg/kg, ip after 6 hrs; format: functional, Artery; details: route intraperitoneal; procedure, shortened: as §3
pA10 [1],Kb [2] [µM],Structure (SMILES),Activity (Rattus norvegicus [3]) [mmHg],Activity (Rattus norvegicus [4]) [mmHg]
6.2,0.0794,CCCCc1nc2cc(S(=O)(=O)NCC)ccc2n1Cc1ccc(-c2ccccc2C(=O)O)cc1,49.9,–
6.2,0.1,CCCCNS(=O)(=O)c1ccc2c(c1)nc(CCCC)n2Cc1ccc(-c2ccccc2C(=O)O)cc1,47.6,–
5.8,0.251,CCCCc1nc2cc(S(=O)(=O)O)ccc2n1Cc1ccc(-c2ccccc2C(=O)O)cc1,44.7,–
6.7,0.00316,CCOc1nc2cccc(C(=O)O)c2n1Cc1ccc(-c2ccccc2-c2nnn[nH]2)cc1,–,56.2

# Further lines, the compound ahead of its results:
Structure (SMILES),pA10 [1],Kb [2] [µM],Activity (Rattus norvegicus [3]) [mmHg],Activity (Rattus norvegicus [4]) [mmHg]
CCCCc1nc2cc(S(=O)(=O)NC(C)(C)C)ccc2n1Cc1ccc(-c2ccccc2C(=O)O)cc1,5.4,0.00398,62.4,–
CCCCc1nc(Cl)c(CO)n1Cc1ccc(-c2ccccc2-c2nnn[nH]2)cc1 [LOSARTAN],7.1,–,–,58.3
CCCCc1nc2cc(S(=O)(=O)NC(C)C)ccc2n1Cc1ccc(-c2ccccc2C(=O)O)cc1,6.3,0.0631,51.7,–
CCCCc1nc2cc(S(=O)(=O)NC3CCCCC3)ccc2n1Cc1ccc(-c2ccccc2C(=O)O)cc1,5.7,0.0126,64.4,–
CCCCc1nc2cc(S(N)(=O)=O)ccc2n1Cc1ccc(-c2ccccc2C(=O)O)cc1,6.1,0.2,51.4,–
CCCCc1nc2cc(S(=O)(=O)NCCC)ccc2n1Cc1ccc(-c2ccccc2C(=O)O)cc1,6.4,0.0794,50.2,–
CCCCc1nc2cc(S(=O)(=O)NC)ccc2n1Cc1ccc(-c2ccccc2C(=O)O)cc1,6.3,0.126,52.5,–
CCCCc1nc2ccccc2n1Cc1ccc(-c2ccccc2C(=O)O)cc1,6.7,0.00316,–,–
